Test results from PubChem BioAssay.
Activity calls are given as the source filed them.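 Rule for the calls, unless noted: active = duplicate-averaged activation above buffer control mean plus 5 SD of those controls; inactive = the rest.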

Key:
[1] = nonspecific flux increase, KCNQ1-free cells – parental CHO cells, counter-screen for KCNQ1 potentiator project (AID 493006); settings: parental CHO-K1 cells, FluxOR thallium flux, at 10 µM; stronger effect = higher value;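 for activation: fluorescence ratio of max minus min over baseline after K+ and Tl+ depolarization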
Procedure, shortened: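 Benchmarks – buffer and R-L3 controls · Assay system – untransfected host CHO-K1 cells with FluxOR thallium dye · Measure – fluorescence change ratio scaled 0% buffer, 100% R-L3 · Technique – kinetic thallium-flux fluorescence · Timing – overnight 37 °C plating, 90 min RT dye, 20 min compound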

[2] = target: Potassium voltage-gated channel subfamily KQT member 1 (Homo sapiens) (UniProt P51787); test: enhancement of KCNQ1 channel thallium flux – FluxOR thallium flux, CHO cells, duplicates, confirmation (AID 493007;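 active = potentiation averaged over duplicate wells exceeding buffer-only control mean by more than 3 SD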;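 for outcome: cells depolarized by a potassium plus thallium sulfate stimulus after compound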); settings: KCNQ1 cell line, FluxOR thallium flux fluorescence, at 10 µM; stronger effect = higher value, % of reference activator effect, buffer zero
Sequence of Potassium voltage-gated channel subfamily KQT member 1 (Homo sapiens) (P51787 whole entry, looked up): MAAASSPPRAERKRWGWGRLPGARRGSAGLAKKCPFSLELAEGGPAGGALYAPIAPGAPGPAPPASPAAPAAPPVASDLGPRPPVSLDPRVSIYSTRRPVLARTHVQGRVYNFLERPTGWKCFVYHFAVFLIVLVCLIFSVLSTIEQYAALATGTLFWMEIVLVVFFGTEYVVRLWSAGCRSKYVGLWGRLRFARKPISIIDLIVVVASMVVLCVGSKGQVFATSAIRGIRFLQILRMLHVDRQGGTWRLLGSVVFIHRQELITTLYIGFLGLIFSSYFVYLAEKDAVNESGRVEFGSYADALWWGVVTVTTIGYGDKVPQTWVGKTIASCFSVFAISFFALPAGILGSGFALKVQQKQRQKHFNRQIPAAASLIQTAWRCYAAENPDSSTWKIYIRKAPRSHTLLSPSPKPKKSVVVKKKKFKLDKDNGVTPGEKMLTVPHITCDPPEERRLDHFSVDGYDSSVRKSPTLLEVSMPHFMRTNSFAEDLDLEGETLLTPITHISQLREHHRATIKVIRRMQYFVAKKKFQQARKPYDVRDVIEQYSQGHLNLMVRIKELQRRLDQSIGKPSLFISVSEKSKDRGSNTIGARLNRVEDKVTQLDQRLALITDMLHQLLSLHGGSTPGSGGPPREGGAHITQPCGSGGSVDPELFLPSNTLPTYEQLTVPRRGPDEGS
Procedure, shortened: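 Material: CHO cells stably expressing the KCNQ1 potassium channel / Times: dye 90 min then compound 20 min, both at room temperature / Detection: kinetic thallium influx fluorescence with FluxOR dye, 10 s baseline, 110 s post-stimulus / Benchmarks: buffer-only wells as 0% and R-L3 activator as 100% / Replicates: each compound tested in duplicate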

[3] = target: Potassium voltage-gated channel subfamily KQT member 2 (Rattus norvegicus) (UniProt O88943); test: KCNQ2 thallium flux enhancement – KCNQ2-CHO-K1 cells, selectivity assay for KCNQ1 potentiator project (AID 493009;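 active = mean duplicate potentiation above the buffer control mean plus 5 SD of buffer wells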;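 note: assay conditions were tuned for KCNQ1 rather than KCNQ2 modulators; signal is max minus min fluorescence divided by baseline after thallium stimulus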); settings: FluxOR thallium flux fluorescence, at 10 µM; stronger effect = higher value, scaled: buffer 0, activator control 100
Sequence of Potassium voltage-gated channel subfamily KQT member 2 (Rattus norvegicus) (O88943 whole entry, looked up): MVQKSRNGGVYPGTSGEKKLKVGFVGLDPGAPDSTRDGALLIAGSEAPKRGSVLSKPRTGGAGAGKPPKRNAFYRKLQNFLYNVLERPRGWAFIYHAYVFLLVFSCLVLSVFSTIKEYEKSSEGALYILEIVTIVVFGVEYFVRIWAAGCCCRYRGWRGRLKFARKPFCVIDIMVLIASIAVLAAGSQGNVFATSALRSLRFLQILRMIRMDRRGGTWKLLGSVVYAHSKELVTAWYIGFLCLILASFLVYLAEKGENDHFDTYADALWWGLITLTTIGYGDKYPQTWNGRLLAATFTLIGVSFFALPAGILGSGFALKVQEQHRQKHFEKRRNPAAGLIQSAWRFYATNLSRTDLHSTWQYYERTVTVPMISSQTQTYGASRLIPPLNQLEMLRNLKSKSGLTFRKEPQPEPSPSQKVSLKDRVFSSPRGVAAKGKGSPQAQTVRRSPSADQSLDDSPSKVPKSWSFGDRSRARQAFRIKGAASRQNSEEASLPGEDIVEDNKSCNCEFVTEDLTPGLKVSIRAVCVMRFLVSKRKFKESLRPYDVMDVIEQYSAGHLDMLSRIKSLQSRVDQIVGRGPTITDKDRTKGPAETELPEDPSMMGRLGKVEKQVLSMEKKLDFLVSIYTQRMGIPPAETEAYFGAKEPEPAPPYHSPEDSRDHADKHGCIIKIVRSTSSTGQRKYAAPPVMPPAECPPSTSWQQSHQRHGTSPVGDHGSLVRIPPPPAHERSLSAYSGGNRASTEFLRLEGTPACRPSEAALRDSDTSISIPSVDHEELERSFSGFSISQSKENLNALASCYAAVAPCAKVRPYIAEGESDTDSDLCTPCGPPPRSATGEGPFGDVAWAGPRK

[4] = target: Potassium voltage-gated channel subfamily KQT member 1 (Homo sapiens) (UniProt P51787); test: KCNQ1 activators by electrophysiology – IonWorks patch clamp, KCNQ1-CHO cells, orthogonal assay for KCNQ1 potentiator project, confirmation (AID 493184;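 active = current rise at least 3 SD above the untreated control mean in each of two repeat wells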;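 for current potentiation: percent change of the same well's current before compound addition so 0% = no change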); settings: automated patch clamp current, at 10 µM; stronger effect = higher value
Procedure, shortened: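 Probe or stimulus: depolarizing pulse to +40 mV from -90 mV; Material: CHO cells carrying KCNQ1; Compound: one dose, 10 µM final; Signal: automated voltage clamp, amphotericin B perforated patch; Read-out basis: percent current increase versus pre-compound level; Buffer or medium: pH 7.4 external bath; Replication: duplicates.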

Row | Compound | outcome [1] | outcome [2] | outcome [3] | outcome [4] | activation [1] | potentiation [2] | potentiation [3] | current potentiation [4]
1 | Cc1noc(C)c1S(=O)(=O)Nc1ccc(C#N)cc1 | inactive | inactive | inactive | inactive |  |  |  | 
2 | O=C(CCC(=O)c1ccc(F)cc1)Nc1cc(Cl)cc(Cl)c1 | inactive | inactive | inactive | inactive |  |  |  | 
3 | Cc1ccc(N=Nc2ccc(O)c3ncccc23)cc1 |  |  |  | inactive | 185% (active) | 52.5% (active) | 229% (active) | 
4 | COc1ccc(CNC(=O)COC(=O)/C=C/c2ccc(Cl)cc2)cc1 | inactive | inactive | inactive | inactive |  |  |  | 
5 | Cc1cccc(NC(=S)NNC(=O)c2csc3c2CCC(C)C3)c1 (stereo not given) |  |  |  | inactive | 193% (active) | 86% (active) | 248% (active) | 
6 | COC(=O)c1sc(NC(=S)NC(=O)c2ccccc2F)nc1C | inactive | inactive | inactive | inactive |  |  |  | 
7 | Cc1ccc(-c2cc(-c3n[nH]c(=S)o3)c3ccccc3n2)cc1 |  |  |  |  | 468% (active) | 260% (active) | 512% (active) | 18.8% (active)
8 | Cc1ccc(-c2nc3c(Cl)cc(Cl)cc3c(=O)n2O)cc1 |  |  |  | inactive | 828% (active) | 414% (active) | 820% (active) | 
9 | Cc1[nH]n(-c2cccc3ccccc23)c(=O)c1/C=N/c1sc2c(c1C#N)CCC2 |  |  |  | inactive | 204% (active) | 122% (active) | 288% (active) | 
10 | Cc1ccc(Cc2cnc(N3C(=N)SC(c4ccccc4)C3=O)s2)cc1 (stereo not given) | inactive | inactive | inactive | inactive |  |  |  | 
11 | S=c1nc[nH]c2c1cnn2-c1ccccc1 |  |  |  | inactive | 168% (active) | 29.5% (active) | 222% (active) | 
12 | CC(/C=C1\SC(=S)N(NS(=O)(=O)c2ccc(C)cc2)C1=O)=C\c1ccccc1 |  |  |  | inactive | 507% (active) | 424% (active) | 666% (active) | 
13 | Cc1cc(C)n(CC(=O)N2CCCC(N3CCN(c4ccccc4C)CC3)C2)n1 (stereo not given) |  |  |  | inactive | 174% (active) | 79% (active) | 206% (active) | 
14 | Cc1cccc(C(=O)NC(=S)N(C)C2CCCCC2)c1 |  |  |  | inactive | 268% (active) | 72.5% (active) | 326% (active) | 
15 | CC1(c2ccc(OC(F)F)cc2)NC(=O)N(CC(=O)Nc2ccc(OC(F)F)cc2)C1=O (stereo not given) | inactive | inactive | inactive | inactive |  |  |  | 
16 | CC(C)Cn1c(=O)c(C(=O)N/N=C/c2cccc(F)c2)c(O)c2ccccc21 | inactive | inactive | inactive | inactive |  |  |  | 
17 | O=[N+]([O-])c1ccc(Nc2ccc(Cl)cc2)nc1 | inactive | inactive |  | inactive |  |  | 166% (active) | 
18 | CSc1nc(Nc2ccc(Cl)cc2)c(C#N)c(=O)[nH]1 | inactive | inactive | inactive | inactive |  |  |  | 
19 | O=S(=O)(NC(=S)NC1CCCCC1)c1ccc(Cl)cc1 |  |  |  | inactive | 191% (active) | 56.5% (active) | 199% (active) | 
20 | O=C1c2ccccc2C2(c3cc(C(F)(F)F)cc(C(F)(F)F)c3)NCCN12 (stereo not given) | inactive | inactive | inactive | inactive |  |  |  | 

Row | Compound | outcome [1] | outcome [2] | outcome [3] | outcome [4] | activation [1] | potentiation [2] | potentiation [3] | current potentiation [4]
21 | CCOC(=O)Cc1csc(NC(=S)NC(=O)C(C)(C)C)n1 |  | inactive | inactive | inactive | 136% (active) |  |  | 
22 | Cn1ccnc1C(OC(=O)c1ccc(Cl)cc1)C(F)(F)F (stereo not given) | inactive | inactive | inactive | inactive |  |  |  | 
23 | CC(=O)NC1=C(NC2CCS(=O)(=O)C2)C(=O)c2ccccc2C1=O (stereo not given) | inactive | inactive | inactive | inactive |  |  |  | 
24 | COc1ccc(CNC(=O)CNC(C)c2ccc(F)cc2)cc1 (stereo not given) | inactive | inactive | inactive | inactive |  |  |  | 
25 | c1ccc2c(OCCCCN3CCOCC3)cccc2c1 | inactive | inactive | inactive | inactive |  |  |  | 
26 | CCCc1c(C)[nH]c2ccc(NC(C)=O)cc2c1=O | inactive | inactive | inactive | inactive |  |  |  | 
27 | O=C(NCc1ccccc1)C(=O)NCC1CCCN1S(=O)(=O)c1cccs1 (stereo not given) | inactive | inactive | inactive | inactive |  |  |  | 
28 | NC(N)=N/N=C/c1ccccc1OC(F)F | inactive | inactive | inactive | inactive |  |  |  | 
29 | CC(C)CSc1n[nH]c(=S)s1 | inactive | inactive |  | inactive |  |  | 145% (active) | 
30 | CC(C)C(=O)Nc1c(-c2ccccc2F)c(=O)c2ccccc2n1C | inactive | inactive | inactive | inactive |  |  |  | 
31 | O=C(NNC(=O)c1ccc2ccccc2c1O)c1cccs1 | inactive | inactive | inactive | inactive |  |  |  | 
32 | O=c1[nH]cc(S(=O)(=O)c2ccccc2)[nH]1 | inactive | inactive | inactive | inactive |  |  |  | 
33 | CCCCn1c(=S)[nH]c2ccccc2c1=O |  |  |  | inactive | 160% (active) | 50.5% (active) | 187% (active) | 
34 | CNc1nc(N)c([N+](=O)[O-])c(Nc2cccc(F)c2)n1 | inactive | inactive | inactive | inactive |  |  |  | 
35 | COc1cccc(-c2c(NC(=O)c3ccco3)n(-c3ccc(C)cc3)nc(C)c2=O)c1 | inactive | inactive | inactive | inactive |  |  |  | 
36 | Cc1ccccc1OCC(=O)N=Nc1c(O)n(C)c2ccccc12 |  |  |  | inactive | 188% (active) | 42% (active) | 188% (active) | 
37 | Cc1cccc(N=Cc2cc(Br)cc(Cl)c2O)c1 |  |  | inactive | inactive | 188% (active) | 27% (active) |  | 
38 | CCc1cc2c(=O)[nH]c(-c3ccccn3)nc2s1 | inactive |  |  | inactive |  | 26% (active) | 226% (active) | 
39 | COc1cccc(C=O)c1OCCCOc1cccc2cccnc12 | inactive | inactive | inactive | inactive |  |  |  | 
40 | COc1cc(/C=C2\C(=O)N(C)C(=S)N2C)ccc1O | inactive | inactive | inactive | inactive |  |  |  | 

Row | Compound | outcome [1] | outcome [2] | outcome [3] | outcome [4] | activation [1] | potentiation [2] | potentiation [3] | current potentiation [4]
41 | N=c1sccn1CC(=O)N1N=C(c2ccc(Cl)cc2)CC1c1ccco1 (stereo not given) | inactive | inactive | inactive | inactive |  |  |  | 
42 | CCC(NC(=O)CCc1nnc(-c2cc(C)on2)o1)C12CC3CC(CC(C3)C1)C2 (stereo not given) | inactive | inactive | inactive | inactive |  |  |  | 
43 | CC1=NN(C(N)=S)C(=O)C1N=Nc1cccc(Cl)c1C (stereo not given) |  |  |  | inactive | 1010% (active) | 665% (active) | 1230% (active) | 
44 | COCCNC(=O)C1CCN(S(=O)(=O)N2CCC3(CC2)OCCO3)CC1 | inactive | inactive | inactive | inactive |  |  |  | 
45 | S=c1[nH]cnc2scc(-c3ccccc3)c12 |  |  |  | inactive | 192% (active) | 52% (active) | 205% (active) | 
46 | CCC1CCC2(CC1)NC(CO)(CO)CO2 (stereo not given) | inactive | inactive | inactive | inactive |  |  |  | 
47 | COc1ccc(-c2csc(NC(=O)C3=NN(c4ccccc4)C(=O)CC3)n2)cc1 | inactive |  | inactive |  |  | 146% (active) |  | 101% (active)
48 | COc1ccc(C(=O)CC(=O)C(=O)Nc2ccccc2C(F)(F)F)cc1 | inactive |  |  | inactive |  | 38.5% (active) | 147% (active) | 
49 | CCCCN1CNC(=S)N(c2ccccc2OCC)C1 | inactive | inactive | inactive | inactive |  |  |  | 
50 | Cc1cccc(/C=C2/S/C(=N/N=C3\CC4CCC3(C)C4(C)C)NC2=O)c1 (stereo not given) | inactive |  | inactive | inactive |  | 28% (active) |  | 
51 | Oc1c(Cl)cc(Cl)c2cccnc12 |  |  |  | inactive | 148% (active) | 67% (active) | 211% (active) | 
52 | O=C(Nc1nc(=O)c2ccccc2s1)c1ccc(F)cc1 | inactive | inactive |  | inactive |  |  | 152% (active) | 
53 | Cc1ccc(C(C)C)c(OCc2n[nH]c(=S)o2)c1 |  |  |  | inactive | 154% (active) | 27% (active) | 160% (active) | 
54 | CC(=O)CC1(OC(C)=O)C(=O)N(C)c2ccccc21 (stereo not given) | inactive | inactive | inactive | inactive |  |  |  | 
55 | CCC(=O)NNc1nc2c(Cl)cccc2s1 | inactive | inactive | inactive | inactive |  |  |  | 
56 | CC(C)C1Cc2c(sc3[nH]c(=S)n(Cc4ccccc4)c(=O)c23)CO1 (stereo not given) |  |  |  | inactive | 404% (active) | 128% (active) | 362% (active) | 
57 | Cc1ccc2oc(C(=O)N3CCN(c4cccc(C)n4)CC3)c(C)c2c1 | inactive | inactive | inactive | inactive |  |  |  | 
58 | O=C(NC(=S)N1CCN(Cc2ccc3c(c2)OCO3)CC1)c1ccc(Cl)cc1 |  |  |  | inactive | 260% (active) | 86% (active) | 298% (active) | 
59 | Cc1onc(-c2ccccc2)c1C(=O)NC(=S)Nc1sc2c(c1C#N)CCC(C)C2 (stereo not given) |  |  |  | inactive | 145% (active) | 28% (active) | 142% (active) | 
60 | CC(=O)c1cccc(NC(=S)NC(=O)c2ccc(Cl)cc2)c1 | inactive | inactive | inactive | inactive |  |  |  | 
